Measured values as given in ChEMBL document CHEMBL1141588, “Pyrrolo[2,3-a]carbazoles as potential cyclin dependent kinase 1 (CDK1) Inhibitors. Synthesis, biological evaluation, and binding mode through docking simulations” (J Med Chem, 2008).
Calls of active or inactive are those of the source. The calls are words filed in the database; no cut-off is given here.

Experiments:
[1] = biological target: Cyclin-dependent kinase 1/cyclin B1 (Homo sapiens, UniProt P06493); experiment: Inhibition of CDK1/cyclin B by MESACUP assay; format: protein-complex assay
Sequence of Cyclin-dependent kinase 1/cyclin B1 (P06493 whole entry): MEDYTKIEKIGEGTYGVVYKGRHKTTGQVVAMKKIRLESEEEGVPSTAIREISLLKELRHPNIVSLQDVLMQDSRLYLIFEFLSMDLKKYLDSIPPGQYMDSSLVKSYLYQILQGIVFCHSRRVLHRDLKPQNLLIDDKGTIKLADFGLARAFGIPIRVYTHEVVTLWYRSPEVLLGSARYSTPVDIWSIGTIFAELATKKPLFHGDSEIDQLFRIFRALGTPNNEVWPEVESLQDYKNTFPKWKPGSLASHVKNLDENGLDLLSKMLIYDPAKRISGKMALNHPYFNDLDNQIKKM
Sequence of Cyclin-dependent kinase 1/cyclin B1 (P14635 whole entry, further chain): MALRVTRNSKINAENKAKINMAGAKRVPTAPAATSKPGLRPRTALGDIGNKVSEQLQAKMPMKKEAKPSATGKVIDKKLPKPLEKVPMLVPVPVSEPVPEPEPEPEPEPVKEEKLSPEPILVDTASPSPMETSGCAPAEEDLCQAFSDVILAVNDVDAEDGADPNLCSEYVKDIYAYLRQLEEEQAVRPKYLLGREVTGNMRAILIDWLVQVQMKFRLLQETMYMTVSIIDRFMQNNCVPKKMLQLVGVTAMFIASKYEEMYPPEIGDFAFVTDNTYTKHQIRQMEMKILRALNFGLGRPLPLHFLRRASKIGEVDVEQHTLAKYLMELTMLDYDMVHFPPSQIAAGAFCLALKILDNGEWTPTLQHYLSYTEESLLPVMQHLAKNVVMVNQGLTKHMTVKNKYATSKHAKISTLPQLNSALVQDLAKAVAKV

[2] = biological target: T1, Cyclin-dependent kinase 1/cyclin B1 (Homo sapiens) (UniProt P06493+P14635); experiment: Inhibition of CDK1/cyclin B at 30 uM; format: protein-complex assay
T1 sequence (P06493 whole entry, looked up): as the sequence (P06493 whole entry) above
T1 sequence (P14635 whole entry, looked up): as the sequence (P14635 whole entry, further chain) above

[3] = biological target: T1, Cyclin-dependent kinase 1/cyclin B1 (Homo sapiens); experiment: Inhibition of CDK1/cyclin B at 100 uM; format: protein-complex assay
How it was run: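 CDK1/cyclin B complex activity measured in vitro with the MESACUP cdc2 kinase assay kit. Compounds were tested at 100 µM. Activity was expressed as % CDK1 activity relative to untreated control samples, as mean ± SEM, with statistical comparison against control (P < 0.05, P < 0.001).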

[4] = Inhibition of CDK1/cyclin A at 50 uM
[5] = Inhibition of CDK1/cyclin E at 50 uM
[6] = biological target: Epidermal growth factor receptor (Homo sapiens) (UniProt P00533); experiment: Inhibition of EGFR upto 50 uM
Sequence of Epidermal growth factor receptor (Homo sapiens) (P00533 whole entry): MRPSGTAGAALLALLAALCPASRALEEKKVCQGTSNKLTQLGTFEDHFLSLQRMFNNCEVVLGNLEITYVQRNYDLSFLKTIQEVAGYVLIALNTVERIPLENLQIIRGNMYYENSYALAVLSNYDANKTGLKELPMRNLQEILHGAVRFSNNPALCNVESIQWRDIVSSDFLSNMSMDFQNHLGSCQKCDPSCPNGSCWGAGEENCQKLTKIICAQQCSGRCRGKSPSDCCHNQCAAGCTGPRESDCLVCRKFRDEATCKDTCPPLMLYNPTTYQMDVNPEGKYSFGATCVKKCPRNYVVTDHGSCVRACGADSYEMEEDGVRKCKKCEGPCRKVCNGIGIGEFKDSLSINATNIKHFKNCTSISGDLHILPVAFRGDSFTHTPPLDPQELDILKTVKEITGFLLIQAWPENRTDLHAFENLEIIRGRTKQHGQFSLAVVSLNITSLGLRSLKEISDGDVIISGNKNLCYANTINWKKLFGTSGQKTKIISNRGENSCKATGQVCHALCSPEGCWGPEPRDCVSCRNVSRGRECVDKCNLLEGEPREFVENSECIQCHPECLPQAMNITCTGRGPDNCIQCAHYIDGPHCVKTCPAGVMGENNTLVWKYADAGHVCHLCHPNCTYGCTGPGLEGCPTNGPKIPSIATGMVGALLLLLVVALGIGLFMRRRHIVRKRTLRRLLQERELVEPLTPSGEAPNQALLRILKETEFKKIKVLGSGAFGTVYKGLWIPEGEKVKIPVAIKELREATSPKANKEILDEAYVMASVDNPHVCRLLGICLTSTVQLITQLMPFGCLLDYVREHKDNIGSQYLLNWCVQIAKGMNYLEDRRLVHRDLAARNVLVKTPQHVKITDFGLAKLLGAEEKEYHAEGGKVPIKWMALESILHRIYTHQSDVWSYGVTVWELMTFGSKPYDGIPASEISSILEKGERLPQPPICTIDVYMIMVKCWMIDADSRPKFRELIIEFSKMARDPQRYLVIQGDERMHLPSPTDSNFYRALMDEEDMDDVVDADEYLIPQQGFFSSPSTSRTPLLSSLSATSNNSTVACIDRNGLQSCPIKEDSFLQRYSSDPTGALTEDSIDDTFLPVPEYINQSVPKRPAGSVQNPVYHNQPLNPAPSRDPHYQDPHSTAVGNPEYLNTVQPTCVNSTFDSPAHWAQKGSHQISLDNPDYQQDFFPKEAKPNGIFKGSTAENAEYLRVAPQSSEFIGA

[7] = Inhibition of IGFR upto 50 uM
[8] = Inhibition of FGFR upto 50 uM
[9] = biological target: Vascular endothelial growth factor receptor 2 (Homo sapiens) (UniProt P35968); experiment: Inhibition of KDR upto 50 uM
Sequence of Vascular endothelial growth factor receptor 2 (Homo sapiens) (P35968 whole entry): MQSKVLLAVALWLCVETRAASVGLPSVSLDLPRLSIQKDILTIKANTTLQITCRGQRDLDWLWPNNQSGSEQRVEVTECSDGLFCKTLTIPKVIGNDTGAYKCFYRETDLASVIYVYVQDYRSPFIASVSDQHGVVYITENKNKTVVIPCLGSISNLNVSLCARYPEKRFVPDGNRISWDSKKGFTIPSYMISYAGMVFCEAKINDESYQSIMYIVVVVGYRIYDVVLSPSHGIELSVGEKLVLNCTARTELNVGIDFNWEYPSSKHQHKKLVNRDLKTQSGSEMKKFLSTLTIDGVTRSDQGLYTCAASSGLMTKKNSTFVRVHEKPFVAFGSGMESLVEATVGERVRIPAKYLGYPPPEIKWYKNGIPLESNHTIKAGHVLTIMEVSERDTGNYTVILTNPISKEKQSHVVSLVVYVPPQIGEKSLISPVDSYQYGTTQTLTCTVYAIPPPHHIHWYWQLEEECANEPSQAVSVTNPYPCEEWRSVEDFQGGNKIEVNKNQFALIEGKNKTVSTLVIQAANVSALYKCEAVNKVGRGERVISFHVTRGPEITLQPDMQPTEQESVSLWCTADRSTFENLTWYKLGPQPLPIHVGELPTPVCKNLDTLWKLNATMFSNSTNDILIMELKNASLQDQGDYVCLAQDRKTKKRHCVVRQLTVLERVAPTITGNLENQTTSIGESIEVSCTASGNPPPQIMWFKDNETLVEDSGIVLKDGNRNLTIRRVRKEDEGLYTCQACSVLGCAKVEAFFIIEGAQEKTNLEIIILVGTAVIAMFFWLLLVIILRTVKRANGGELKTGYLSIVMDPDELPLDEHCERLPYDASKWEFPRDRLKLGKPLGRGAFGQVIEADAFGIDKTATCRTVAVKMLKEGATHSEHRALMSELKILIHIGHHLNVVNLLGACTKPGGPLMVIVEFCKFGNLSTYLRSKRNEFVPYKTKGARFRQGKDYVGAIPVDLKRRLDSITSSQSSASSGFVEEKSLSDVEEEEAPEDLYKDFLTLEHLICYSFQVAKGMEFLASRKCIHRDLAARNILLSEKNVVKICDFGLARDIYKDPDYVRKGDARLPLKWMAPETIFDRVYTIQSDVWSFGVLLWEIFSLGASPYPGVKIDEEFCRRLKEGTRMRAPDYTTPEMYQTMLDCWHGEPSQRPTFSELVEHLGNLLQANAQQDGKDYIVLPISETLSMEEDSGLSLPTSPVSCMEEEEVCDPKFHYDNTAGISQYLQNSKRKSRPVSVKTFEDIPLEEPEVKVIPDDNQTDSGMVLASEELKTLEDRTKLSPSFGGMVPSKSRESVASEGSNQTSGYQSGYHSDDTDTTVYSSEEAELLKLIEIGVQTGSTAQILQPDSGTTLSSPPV

[10] = biological target: Vascular endothelial growth factor receptor 3 (Homo sapiens) (UniProt P35916); experiment: Inhibition of Flt4 upto 50 uM
[11] = biological target: Angiopoietin-1 receptor (Homo sapiens) (UniProt Q02763); experiment: Inhibition of Tie2 upto 50 uM
Sequence of Angiopoietin-1 receptor (Homo sapiens) (Q02763 whole entry): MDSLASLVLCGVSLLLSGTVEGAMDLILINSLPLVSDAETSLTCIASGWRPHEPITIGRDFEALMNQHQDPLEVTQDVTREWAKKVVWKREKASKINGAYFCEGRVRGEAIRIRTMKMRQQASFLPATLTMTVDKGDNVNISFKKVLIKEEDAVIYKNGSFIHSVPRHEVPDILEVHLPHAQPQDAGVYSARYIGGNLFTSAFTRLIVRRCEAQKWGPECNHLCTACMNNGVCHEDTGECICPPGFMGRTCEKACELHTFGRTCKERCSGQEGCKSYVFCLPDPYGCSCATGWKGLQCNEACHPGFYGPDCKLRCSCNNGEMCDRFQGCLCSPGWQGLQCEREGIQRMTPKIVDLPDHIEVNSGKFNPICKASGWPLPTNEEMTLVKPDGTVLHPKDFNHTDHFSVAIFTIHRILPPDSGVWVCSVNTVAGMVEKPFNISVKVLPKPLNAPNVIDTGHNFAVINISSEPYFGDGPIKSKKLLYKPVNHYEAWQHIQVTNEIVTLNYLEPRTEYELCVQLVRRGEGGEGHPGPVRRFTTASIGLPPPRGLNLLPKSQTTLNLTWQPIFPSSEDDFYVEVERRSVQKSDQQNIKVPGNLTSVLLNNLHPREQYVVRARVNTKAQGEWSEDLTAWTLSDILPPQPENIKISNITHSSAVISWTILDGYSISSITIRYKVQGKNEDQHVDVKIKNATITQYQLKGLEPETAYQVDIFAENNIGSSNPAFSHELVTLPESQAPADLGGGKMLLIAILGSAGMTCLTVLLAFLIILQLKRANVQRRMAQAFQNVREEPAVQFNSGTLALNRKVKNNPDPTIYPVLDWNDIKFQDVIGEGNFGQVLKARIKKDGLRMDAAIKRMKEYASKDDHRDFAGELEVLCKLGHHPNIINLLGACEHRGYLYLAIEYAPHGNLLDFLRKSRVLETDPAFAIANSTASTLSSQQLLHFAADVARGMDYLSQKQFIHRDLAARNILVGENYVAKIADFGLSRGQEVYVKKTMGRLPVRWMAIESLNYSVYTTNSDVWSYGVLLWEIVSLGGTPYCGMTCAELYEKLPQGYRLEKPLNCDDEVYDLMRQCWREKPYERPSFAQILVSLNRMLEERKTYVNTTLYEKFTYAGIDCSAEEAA

**Q.** For CCOC(=O)c1cc2ccc3c4ccccc4[nH]c3c2[nH]1, which IC50 [1] is on record?
**A.** > 100 µM

**Q.** Which IC50 [1] does the source give for CCOC(=O)c1cc2ccc3c4cccc(Cl)c4[nH]c3c2[nH]1 here?
**A.** 15 µM

**Q.** And the inhibition [2]?
**A.** 50%

**Q.** What about the inhibition [3] of the same molecule?
**A.** 90%

**Q.** And the Activity [4]?
**A.** inactive

**Q.** What about the Activity [5] of the same molecule?
**A.** inactive

**Q.** And the Activity [6]?
**A.** inactive

**Q.** And the Activity [7]?
**A.** inactive

**Q.** And the Activity [8]?
**A.** inactive

**Q.** And the Activity [9]?
**A.** inactive

**Q.** And the Activity [10]?
**A.** inactive

**Q.** And the Activity [11]?
**A.** inactive

**Q.** For CCOC(=O)c1cc2ccc3c4cc(C)ccc4[nH]c3c2[nH]1, which IC50 [1] is on record?
**A.** > 100 µM

**Q.** Which IC50 [1] does the source give for CCOC(=O)c1cc2ccc3c4cc(Cl)ccc4[nH]c3c2[nH]1 here?
**A.** > 100 µM

**Q.** With CCOC(=O)c1cc2ccc3c4cc(OC)ccc4[nH]c3c2[nH]1 as the molecule, how does the IC50 [1] read?
**A.** > 100 µM

**Q.** With CCOC(=O)c1cc2ccc3c([nH]c4cccc(Cl)c43)c2[nH]1 as the molecule, how does the IC50 [1] read?
**A.** > 100 µM

**Q.** With CCOC(=O)c1cc2ccc3c4ccc(Cl)cc4[nH]c3c2[nH]1 as the molecule, how does the IC50 [1] read?
**A.** > 100 µM
